# Measurements as given in ChEMBL document CHEMBL4184228, “Reversed isoniazids: Design, synthesis and evaluation against Mycobacterium tuberculosis” (Bioorg Med Chem, 2018).
# Activity calls are given as the source filed them. The rule behind the calls is not given here.
# Tests used:
# [1] = system: Mycobacterium tuberculosis; assay: Antimycobacterial activity against isoniazid mono-resistant Mycobacterium tuberculosis isolate R5401 by two fold serial dilution based fluorescence assay; assay type: functional
# Summary of the method: (§1)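 MGIT 960 (BACTEC) broth assay in 7H9 with 1% OADC and 0.05% Tween 80. Compounds are 10 mM DMSO stocks, two-fold serially diluted, final DMSO ≤1.2%, top concentration 10 µM. Tubes incubated at 37°C with growth units read daily. MIC99 is set against a 1% drug-free growth control tube.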
# [2] = Selectivity index, ratio of IC50 for CHO cells to MIC99 for isoniazid mono-resistant Mycobacterium tuberculosis isolate R5401; assay type: toxicity; settings: hamster, read-out: Selectivity Index
# [3] = system: Mycobacterium tuberculosis; assay: Antimycobacterial activity against isoniazid mono-resistant Mycobacterium tuberculosis isolate R73 by two fold serial dilution based fluorescence assay; assay type: functional; summary of the method: as §1
# [4] = system: Mycobacterium tuberculosis; assay: Antimycobacterial activity against isoniazid mono-resistant Mycobacterium tuberculosis isolate R4965 by two fold serial dilution based fluorescence assay; assay type: functional; summary of the method: as §1
# [5] = Selectivity ratio of MIC99 for Mycobacterium tuberculosis H37Rv to MIC99 for isoniazid mono-resistant Mycobacterium tuberculosis isolate R5401; assay type: functional
# [6] = system: Mycobacterium tuberculosis variant bovis BCG; assay: Inhibition of efflux pump in Mycobacterium bovis BCG infected in macrophages assessed as accumulation of ethidium bromide at 25 uM by measuring increase in fluorescence intensity after 1 hr by flow cytometric assay; parameters: Activity: scale not given: the % may be the effect or the level left
# [7] = system: Mycobacterium tuberculosis variant bovis BCG; assay: Inhibition of efflux pump in Mycobacterium bovis BCG infected in macrophages assessed as accumulation of ethidium bromide at 50 uM by measuring increase in fluorescence intensity after 1 hr by flow cytometric assay relative to control; parameters: Activity: scale not given: the % may be the effect or the level left
# [8] = system: Mycobacterium tuberculosis variant bovis BCG; assay: Potency index, ratio of compound effect to CPZ effect for inhibition of efflux pump in Mycobacterium bovis BCG
# [9] = system: Mycobacterium tuberculosis variant bovis BCG; assay: Inhibition of efflux pump in Mycobacterium bovis BCG infected in macrophages assessed as accumulation of ethidium bromide at 10 uM by measuring increase in fluorescence intensity after 1 hr by flow cytometric assay; parameters: scale not given: the % may be the effect or the level left
Structure (SMILES),MIC99 [1] [µM],selectivity ratio [2],MIC99 [3] [µM],MIC99 [4] [µM],Ratio [5],inhibition [6],inhibition [7],Activity [7] [%],Ratio [8],Activity [6] [%],Activity [9] [%]
O=C(NNCCCN1CCC(=C2c3ccccc3Sc3ccc(Cl)cc32)CC1)c1ccncc1,1.25,237,> 10,> 10,,,,,,,
O=C(NNCCCN1CCN(C(c2ccccc2)c2ccccc2)CC1)c1ccncc1,2.5,19.3,> 10,> 10,2,,,,,,
O=C(NNCCCNCCCN1c2ccccc2Sc2ccc(Cl)cc21)c1ccncc1,> 10,,> 10,> 10,,,,,,,
O=C(NNCCCN1CCC(N2c3ccccc3Sc3ccccc32)CC1)c1ccncc1,2.5,48.8,> 10,> 10,2,,,,,,
O=C(NNCCCN1CCN(C2c3ccccc3CCc3ccccc32)CC1)c1ccncc1,> 10,,> 10,> 10,,,,,,,
CN(C)CCCN1c2ccccc2Sc2ccc(Cl)cc21 [CHLORPROMAZINE],,,,,,Active,,,,,
O=C(NNCCCN1CCN(C(c2ccccc2)(c2ccccc2)c2ccccc2)CC1)c1ccncc1,2.5,78.1,> 10,> 10,,,,,,,
NNC(=O)c1ccncc1 [ISONIAZID],2.5,> 35,,,,,Active,,,,
O=C(NNCCCN1CCN(CC(O)(c2ccccc2)c2ccccc2)CC1)c1ccncc1,2.5,139,> 10,> 10,,,,,,,
O=C(NNCCCN1CCC(=C2c3ccccc3Sc3ccccc32)CC1)c1ccncc1,2.5,60.8,> 10,> 10,,,,,,,
O=C(NNCCCN1c2ccccc2Sc2ccccc21)c1ccncc1,> 10,,> 10,> 10,,,Active,,,,
O=C(NNCCCN1c2ccccc2Sc2ccc(Cl)cc21)c1ccccc1,,,> 10,> 10,,,,40 to 90,2,,
O=C(NNCCCN1c2ccccc2Sc2ccc(Cl)cc21)c1ccncc1,> 10,,> 10,> 10,,,,,2,40 to 90,
O=C(NNCCCNCCCN1c2ccccc2Sc2ccccc21)c1ccncc1,> 10,,> 10,> 10,,,,,,,
O=C(NNCCCN1c2ccccc2Sc2ccccc21)c1ccccc1,,,> 10,> 10,,,,40 to 90,2,,
O=C(NNCCCN1c2ccccc2CCc2ccccc21)c1ccncc1,> 10,,> 10,> 10,,,Active,,,,
O=C(NNCCCN1CCC(N2c3ccccc3Sc3ccc(Cl)cc32)CC1)c1ccncc1,1,37,> 10,> 10,,,,,2,,40 to 90
O=C(NNCCCN1CCC(=C2c3ccccc3C=Cc3ccccc32)CC1)c1ccncc1,2.5,59.2,> 10,> 10,,,,,,,
